The record followed here is ChEMBL document CHEMBL1146349, “Endomorphin-1 analogs with enhanced metabolic stability and systemic analgesic activity: design, synthesis, and pharmacological characterization” (Bioorg Med Chem, 2007).

The source made the active and inactive calls. Bounds are passed on as bounds.

The target of series [1] is Delta-type opioid receptor (Mus musculus, UniProt P32300). The series is described as follows: Agonist activity at delta opioid receptor in mouse vas deferens assessed as inhibition of electrically-induced twitches. Type of series: functional, tissue-based. The method, boiled down:
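MVD: paired rectangular pulses (1-ms width, 100-ms apart, 9 V/cm, supramaximal) every 10 s; isometric twitch recording; dose–response curves, IC50 read graphically; mean of five to eight measurements.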

Series [2] has as its target Mu-type opioid receptor (Cavia porcellus, UniProt P97266). The series is described as follows: Agonist activity at mu opioid receptor in guinea pig ileum assessed as inhibition of electrically-induced twitches. The class given is functional, tissue-based. The method, boiled down:
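GPI: twitches evoked at 0.1 Hz, 50 V, 0.5-ms pulse width; isometric recording; dose–response curves with IC50 derived graphically; arithmetic mean of five to eight measurements.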

Series [3] is described as follows: Protein binding to BSA. Type of series: ADME, Bos taurus. Particulars: cattle, isolated protein. The method, boiled down:
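Peptides in mammalian Ringer's solution with 10 g/L BSA and 3.9% dextran, pH 7.4, 37 °C; ultrafiltration (30 kDa cut-off, 2000g, 10 min); total and free peptide by RP-HPLC; % bound = (T−F)/T×100; triplicate.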

For series [4], the target named is Delta-type opioid receptor (Rattus norvegicus, UniProt P33533). The series is described as follows: Binding affinity to delta opioid receptor in rat brain synaptosome membrane by radioligand binding assay. The class given is cell membranes. The method, boiled down: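 Displacement of [3H]Tyr-c[D-Pen-Gly-Phe-D-Pen]-OH 1 nM, 3 h incubation, rat brain synaptosomal membranes (300–500 µg/mL protein), 50 mM Tris–HCl pH 7.4; 10 µM naloxone defines nonspecific binding; duplicate assays, at least three repeats.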
Sequence of Delta-type opioid receptor (Rattus norvegicus, UniProt P33533) (P33533 whole entry): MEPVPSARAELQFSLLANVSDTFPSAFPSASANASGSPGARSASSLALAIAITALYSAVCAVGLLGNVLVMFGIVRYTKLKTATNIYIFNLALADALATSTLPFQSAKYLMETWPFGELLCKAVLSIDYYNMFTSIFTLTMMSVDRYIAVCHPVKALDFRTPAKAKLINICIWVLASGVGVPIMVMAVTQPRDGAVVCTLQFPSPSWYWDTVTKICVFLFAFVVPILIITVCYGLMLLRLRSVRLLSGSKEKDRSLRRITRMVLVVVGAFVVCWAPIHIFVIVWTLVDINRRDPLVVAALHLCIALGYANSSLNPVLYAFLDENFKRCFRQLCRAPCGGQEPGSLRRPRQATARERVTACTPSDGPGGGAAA

Series [5] is described as follows: Distribution coefficient, log D in octanol and […] at pH 7.4. Type of series: physicochemical. The method, boiled down: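 Shake-flask: 50 µg peptide in pre-equilibrated 0.05 M Hepes/0.1 M NaCl pH 7.4 with octanol, vortexed 2 min, centrifuged; both phases quantified by RP-HPLC; D = octanol/buffer ratio; triplicate.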
Series [6] is described as follows: Half life in mouse serum. Type of series: ADME, cell-free. The method, boiled down:
(§1)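 Peptides at 500 µM final in 15% mouse brain homogenate (washed) or 100% mouse serum, 2.3 mg/mL protein, 50 mM Tris pH 7.4, 37 °C; sampled 0–300 min in triplicate; stopped with acetonitrile, acidified, centrifuged, remaining peptide by RP-HPLC.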

A short description of series [7]: Half life in mouse brain. The class given is ADME, tissue-based. The method, boiled down:
as §1

The target in series [8] is Mu-type opioid receptor (Rattus norvegicus, UniProt P33535). The series is described as follows: Binding affinity to mu opioid receptor in rat brain synaptosome membrane by radioligand binding assay. Type of series: cell membranes. The method, boiled down:
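Competition vs [3H]Tyr-D-Ala-Gly-MePhe-Gly-ol (DAMGO-type mu ligand) 0.5 nM, 1 h, on rat brain synaptosomal membranes (300–500 µg/mL protein) in 50 mM Tris–HCl pH 7.4; nonspecific binding with 10 µM naloxone; duplicates, repeated at least three times.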

The subject of another series is Mus musculus. The series is described as follows: Antinociceptive activity in mouse at 30 mg/kg, sc by tail flick test. The class given is functional, organism-based. More on the design: dose 30 mg/kg. The method, boiled down: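 Mice given 30 mg/kg sc (100 µL); 50 °C warm-water tail-flick, baseline responders under 5 s kept, 10 s cut-off; latencies at 5–60 min post-dose; %MPE = 100·(TL−CL)/(10−CL); saline control; six to eight mice per group, mean with SEM.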
A general note: Thermal pain tests record how soon the animal reacts.

Sequence of Mu-type opioid receptor (Rattus norvegicus, UniProt P33535) (P33535 whole entry): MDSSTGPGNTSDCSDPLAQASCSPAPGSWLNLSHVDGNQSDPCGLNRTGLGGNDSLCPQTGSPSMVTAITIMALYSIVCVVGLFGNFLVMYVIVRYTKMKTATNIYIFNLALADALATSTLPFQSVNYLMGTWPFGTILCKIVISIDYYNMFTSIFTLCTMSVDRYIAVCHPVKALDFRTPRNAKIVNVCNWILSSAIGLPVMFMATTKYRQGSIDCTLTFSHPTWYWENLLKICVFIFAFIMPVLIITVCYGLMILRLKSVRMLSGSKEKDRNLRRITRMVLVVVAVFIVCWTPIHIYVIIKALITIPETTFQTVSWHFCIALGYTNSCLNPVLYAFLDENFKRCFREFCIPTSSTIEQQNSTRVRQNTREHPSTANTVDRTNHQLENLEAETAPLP
Sequence of Delta-type opioid receptor (Mus musculus, UniProt P32300) (P32300 whole entry): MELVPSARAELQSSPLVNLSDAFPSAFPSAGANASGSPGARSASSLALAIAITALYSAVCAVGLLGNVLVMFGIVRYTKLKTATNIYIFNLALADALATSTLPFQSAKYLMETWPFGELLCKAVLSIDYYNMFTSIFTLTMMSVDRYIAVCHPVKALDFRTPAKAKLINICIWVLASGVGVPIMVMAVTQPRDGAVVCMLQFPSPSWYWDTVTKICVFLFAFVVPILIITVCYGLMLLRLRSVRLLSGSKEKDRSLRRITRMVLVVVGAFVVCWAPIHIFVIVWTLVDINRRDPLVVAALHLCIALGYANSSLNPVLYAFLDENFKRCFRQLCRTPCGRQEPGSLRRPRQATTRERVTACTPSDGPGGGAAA
Sequence of Mu-type opioid receptor (Cavia porcellus, UniProt P97266) (P97266 whole entry): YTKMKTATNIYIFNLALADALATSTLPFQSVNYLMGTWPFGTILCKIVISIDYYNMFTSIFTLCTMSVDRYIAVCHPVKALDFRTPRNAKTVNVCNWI

Consider `COc1ccc(C[C@H](N=C(N)N)C(=O)N2CCC[C@H]2C(=O)N[C@@H](Cc2c[nH]c3ccccc23)C(=O)N[C@@H](Cc2ccccc2)C(N)=O)cc1`, for which the IC50 (commonly the concentration at which inhibition is half-maximal) in series [1] was 1340 nM; on Mu-type opioid receptor [2], 988 nM. This compound came in with an Activity in series [3] of 40.58%. In addition, the results for the Ki (in series [4]; on Mu-type opioid receptor [8]) were 4790 nM and 792 nM, respectively. Besides, the logD – broadly, the decadic logarithm of the distribution of all forms, ionised or not, between an organic phase and buffer at a given pH – in series [5] is 0.21. The half-life (commonly the time needed for the level to fall by half in the phase considered) in [6] came out at 0.522 h; in [7], 4.3 h.
As for `COc1ccc(C[C@H](N=C(N)N)C(=O)N2CCC[C@H]2C(=O)N[C@@H](Cc2c[nH]c3ccccc23)C(=O)N[C@@H](Cc2ccc(Cl)cc2)C(N)=O)cc1`, the IC50 turned out to be 1290 nM in [1] and 845 nM on Mu-type opioid receptor [2]. This compound had an Activity in series [3] of 65.57%. Besides, the Ki (usually the equilibrium dissociation constant of an inhibitor or competing ligand from its target) in [4] came out at 1370 nM; at Mu-type opioid receptor [8] it was 538 nM. In series [5], this compound returned a logD of 1.33. In addition, the half-life in series [6] was determined as 0.803 h; in series [7], 3.17 h.
`COc1ccc(C[C@H](N=C(N)N)C(=O)N2CCC[C@@H]2C(=O)NCC(=O)N[C@@H](Cc2c[nH]c3ccccc23)C(=O)N[C@@H](Cc2ccccc2)C(N)=O)cc1`: the IC50 is greater than 10000 nM in series [1] and greater than 1000 nM at Mu-type opioid receptor [2]. In addition, the Activity in series [3] was found to be 45.15%. The results for the Ki (in series [4]; on Mu-type opioid receptor [8]) were greater than 10000 nM and 1060 nM, respectively. Also, in series [5], the logD worked out at 0.78. Further, the half-life was 2.75 h in series [6] and 7.45 h in [7].
In the case of `COc1ccc(C[C@H](NC(=N)N)C(=O)N2CCC[C@@H]2C(=O)NCC(=O)N[C@@H](Cc2c[nH]c3ccccc23)C(=O)N[C@@H](Cc2ccc(Cl)cc2)C(N)=O)cc1`, the IC50 in series [1] is greater than 10000 nM; at Mu-type opioid receptor [2], greater than 1000 nM. In addition, the Activity in series [3] is on record as 62.52%. The Ki came out at 1480 nM in [4] and 919 nM at Mu-type opioid receptor [8]. In the series with Mus musculus, the result was Active. In [5], this compound yielded a logD of 1.64. Further, the half-life in series [6] is 3.6 h; in series [7] it was 6.82 h.
